Columns and labels:
[1] = test system: Mus musculus; assay: Chemotherapeutic activity was evaluated by measuring the percent increase in life span of female DBA2 mice intravenously inoculated with L1210 leukemia at 50(mg/kg)/day, iv; format: functional
Method in brief: (§1)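 Female DBA2 mice given 10^4 L1210 cells iv on day 0; cells harvested from a 6- to 8-day-old ascitic L1210 form. Drug given iv on days 1 and 2 at the stated daily dose. Read-outs are % increase in life span and the number of mice alive on day 30 over the total.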

[2] = test system: Mus musculus; assay: Chemotherapeutic activity was evaluated by measuring number of survivors on day 30 / total number of mice at 50(mg/kg)/day, iv; 0/7; format: functional; method in brief: as §1
[3] = test system: Mus musculus; assay: Chemotherapeutic activity was evaluated by measuring number of survivors on day 30 / total number of mice at 60 mg/kg/day, sc; 0/18; format: functional
[4] = test system: Mus musculus; assay: Chemotherapeutic activity was evaluated by measuring percent change in weight on day 8 at 50(mg/kg)/day, iv; format: functional
Method in brief: (§2)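 Female DBA2 mice were inoculated iv on day 0 with 10^4 L1210 leukemic cells. Drugs were given iv on days 1 and 2 at the stated daily dose. Percent body weight change was recorded on day 8, and weight loss served as the index of general toxicity.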

[5] = test system: Mus musculus; assay: Chemotherapeutic activity was evaluated by measuring percent change in weight on day 8 at 60 mg/kg/day, sc; format: functional
Method in brief: (§3)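 Drugs were given iv on days 1 and 2 at the stated daily dose. Average tumor diameter was estimated daily with calipers, and body weight change was recorded on day 8. Results from several experiments are given as mean ± SD.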

[6] = test system: Mus musculus; assay: Chemotherapeutic activity was evaluated by measuring percent change in weight on day 8 at 66 mg/kg/day, sc; format: functional; method in brief: as §3
[7] = test system: Mus musculus; assay: Chemotherapeutic activity was evaluated by measuring number of survivors on day 30 / total number of mice at 66 mg/kg/day, sc; 0/9; format: functional
[8] = test system: Mus musculus; assay: Chemotherapeutic activity was evaluated by measuring mean tumor diameter on day 8 at 60 mg/kg/day, iv
[9] = test system: Mus musculus; assay: Chemotherapeutic activity was evaluated by measuring mean tumor diameter on day 8 at 66 mg/kg/day, iv
[10] = test system: Mus musculus; assay: Chemotherapeutic activity was evaluated by measuring mean tumor diameter on day 12 at 66 mg/kg/day, iv
[11] = test system: Mus musculus; assay: Percent increase in life span of female DBA2 mice subcutaneously inoculated with L1210 leukemia at 60 mg/kg/day, iv
[12] = test system: Mus musculus; assay: Percent increase in life span of female DBA2 mice subcutaneously inoculated with L1210 leukemia at 66 mg/kg/day, iv
[13] = test system: Mus musculus; assay: Chemotherapeutic activity was evaluated by measuring the percent increase in life span of female DBA2 mice intravenously inoculated with L1210 leukemia at 10 mg/kg/day, iv; format: functional; method in brief: as §1
[14] = test system: Mus musculus; assay: Chemotherapeutic activity was evaluated by measuring the percent increase in life span of female DBA2 mice intravenously inoculated with L1210 leukemia at 11 mg/kg/day, iv; format: functional; method in brief: as §1
[15] = test system: Mus musculus; assay: Chemotherapeutic activity was evaluated by measuring the percent increase in life span of female DBA2 mice intravenously inoculated with L1210 leukemia at 12(mg/kg)/day, iv; format: functional; method in brief: as §1
[16] = test system: Mus musculus; assay: Chemotherapeutic activity was evaluated by measuring mean tumor diameter on day 12 at 12(mg/kg)/day, sc; format: functional
[17] = test system: Mus musculus; assay: Chemotherapeutic activity was evaluated by measuring the percent increase in life span of female DBA2 mice subcutaneously inoculated with L1210 leukemia at 12(mg/kg)/day, sc; format: functional
[18] = test system: Mus musculus; assay: Chemotherapeutic activity was evaluated by measuring number of survivors on day 30 / total number of mice at 10 mg/kg/day, iv; 0/18; format: functional; method in brief: as §1
[19] = test system: Mus musculus; assay: Chemotherapeutic activity was evaluated by measuring number of survivors on day 30 / total number of mice at 10 mg/kg/day, sc; 0/58; format: functional
[20] = test system: Mus musculus; assay: Chemotherapeutic activity was evaluated by measuring number of survivors on day 30 / total number of mice at 11 mg/kg/day, iv; 0/37; format: functional; method in brief: as §1
[21] = test system: Mus musculus; assay: Chemotherapeutic activity was evaluated by measuring number of survivors on day 30 / total number of mice at 11 mg/kg/day, sc; 3/37; format: functional
[22] = test system: Mus musculus; assay: Chemotherapeutic activity was evaluated by measuring number of survivors on day 30 / total number of mice at 12(mg/kg)/day, iv; 6/34; format: functional; method in brief: as §1
[23] = test system: Mus musculus; assay: Chemotherapeutic activity was evaluated by measuring number of survivors on day 30 / total number of mice at 12(mg/kg)/day, sc; 3/36; format: functional
[24] = test system: Mus musculus; assay: Chemotherapeutic activity was evaluated by measuring percent change in weight on day 8 at 10 mg/kg/day, iv; format: functional; method in brief: as §2
[25] = test system: Mus musculus; assay: Chemotherapeutic activity was evaluated by measuring percent change in weight on day 8 at 10 mg/kg/day, sc; format: functional; method in brief: as §3
[26] = test system: Mus musculus; assay: Chemotherapeutic activity was evaluated by measuring percent change in weight on day 8 at 11 mg/kg/day, iv; format: functional; method in brief: as §2
[27] = test system: Mus musculus; assay: Chemotherapeutic activity was evaluated by measuring percent change in weight on day 8 at 11 mg/kg/day, sc; format: functional; method in brief: as §3
[28] = test system: Mus musculus; assay: Chemotherapeutic activity was evaluated by measuring percent change in weight on day 8 at 12(mg/kg)/day, iv; format: functional; method in brief: as §2
[29] = test system: Mus musculus; assay: Chemotherapeutic activity was evaluated by measuring percent change in weight on day 8 at 12(mg/kg)/day, sc; format: functional
[30] = test system: Mus musculus; assay: Chemotherapeutic activity was evaluated by measuring mean tumor diameter on day 8 at 10 mg/kg/day, iv
[31] = test system: Mus musculus; assay: Chemotherapeutic activity was evaluated by measuring mean tumor diameter on day 8 at 11 mg/kg/day, iv
[32] = test system: Mus musculus; assay: Chemotherapeutic activity was evaluated by measuring mean tumor diameter on day 12 at 10 mg/kg/day, iv
[33] = test system: Mus musculus; assay: Chemotherapeutic activity was evaluated by measuring mean tumor diameter on day 12 at 11 mg/kg/day, iv
[34] = test system: Mus musculus; assay: Percent increase in life span of female DBA2 mice subcutaneously inoculated with L1210 leukemia at 11 mg/kg/day, iv
[35] = test system: Mus musculus; assay: Percent increase in life span of female DBA2 mice subcutaneously inoculated with L1210 leukemia at 10 mg/kg/day, iv

COc1cccc2c1C(=O)c1c(O)c3c(c(O)c1C2=O)C[C@@](O)(C(C)=O)C[C@@H]3O[C@H]1C[C@H](NC(=O)[C@H](C)N)[C@H](O)[C@H](C)O1
Increase in life-span [1]: 14% | Survivors [2]: 0 | Survivors [3]: 0 | Weight change [4]: -4.4% | Weight change [5]: -5.9% | Weight change [6]: -8.5% | Survivors [7]: 0 | Diameter [8]: 1.3 mm | Diameter [9]: 0 mm | Diameter [10]: 4.2 mm | Increase in life-span [11]: 37% | Increase in life-span [12]: 61%

COc1cccc2c1C(=O)c1c(O)c3c(c(O)c1C2=O)C[C@@](O)(C(C)=O)C[C@@H]3O[C@H]1C[C@H](N)[C@H](O)[C@H](C)O1 [DAUNORUBICIN]
Increase in life-span [13]: 42% | Increase in life-span [14]: 66% | Increase in life-span [15]: 123% | Diameter [16]: 2 mm | Increase in life-span [17]: 83% | Survivors [18]: 0 | Survivors [19]: 0 | Survivors [20]: 0 | Survivors [21]: 3 | Survivors [22]: 6 | Survivors [23]: 3 | Weight change [24]: -1.1% | Weight change [25]: -4.3% | Weight change [26]: -3.2% | Weight change [27]: -5.9% | Weight change [28]: -8.4% | Weight change [29]: -6.3% | Diameter [30]: 0.3 mm | Diameter [31]: 0.4 mm | Diameter [32]: 4.1 mm | Diameter [33]: 2.9 mm | Increase in life-span [34]: 67% | Increase in life-span [35]: 65%
